Results taken from ChEMBL document CHEMBL1124154, “Polycyclic aryl- and heteroarylpiperazinyl imides as 5-HT1A receptor ligands and potential anxiolytic agents: synthesis and structure-activity relationship studies” (J Med Chem, 1988).

Tests used:
[1] = target: D(2) dopamine receptor (Rattus norvegicus) (UniProt P61169); assay: In vitro inhibition of [3H]spiperone binding to dopamine receptor D2 from rat brain limbic tissue at 1 uM; type: tissue-based; conditions: Limbic system
Rattus norvegicus = species on record: Rattus norvegicus; assay: Concentration required to produce 50% block in avoidance responding in conditioned avoidance response test in rat; type: functional
In short: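 Trained rats in shelf-jump and/or discrete-trial conditioned avoidance paradigms. Drug given ip or po to at least five rats per dose, with a control session before each drug run. Trials without avoidance (avoidance block) were counted per dose as a percentage of total trials, with control set at 100%. AB50 was taken from a least-squares dose-effect regression line.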

[2] = target: T1, 5-hydroxytryptamine receptor 1A (Rattus norvegicus, UniProt P19327); assay: In vitro inhibition of [3H]-8-hydroxy-2-(di-n-propylamino)tetralin binding to 5-hydroxytryptamine 1A receptor from rat hippocampal tissue.
T1 sequence (P19327 whole entry): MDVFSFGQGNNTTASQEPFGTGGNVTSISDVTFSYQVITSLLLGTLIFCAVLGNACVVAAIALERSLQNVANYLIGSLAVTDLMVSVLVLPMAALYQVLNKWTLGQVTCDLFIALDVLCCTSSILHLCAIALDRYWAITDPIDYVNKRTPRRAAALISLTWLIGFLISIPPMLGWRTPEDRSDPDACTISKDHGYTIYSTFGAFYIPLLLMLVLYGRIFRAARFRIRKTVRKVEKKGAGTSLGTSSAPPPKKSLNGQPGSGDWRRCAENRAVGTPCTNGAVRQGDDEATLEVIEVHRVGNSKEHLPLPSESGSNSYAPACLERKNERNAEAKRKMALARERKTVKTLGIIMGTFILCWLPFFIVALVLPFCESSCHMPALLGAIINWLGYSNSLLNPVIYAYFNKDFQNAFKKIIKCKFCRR

[3] = Partition coefficient (logP); type: physicochemical; conditions: octanol/water
D(2) dopamine receptor = D(2) dopamine receptor (Rattus norvegicus, UniProt P61169); assay: In vitro inhibition of [3H]spiperone binding to Dopamine receptor D2 from rat brain limbic tissue; type: tissue-based, Limbic system
Sequence of D(2) dopamine receptor (P61169 whole entry): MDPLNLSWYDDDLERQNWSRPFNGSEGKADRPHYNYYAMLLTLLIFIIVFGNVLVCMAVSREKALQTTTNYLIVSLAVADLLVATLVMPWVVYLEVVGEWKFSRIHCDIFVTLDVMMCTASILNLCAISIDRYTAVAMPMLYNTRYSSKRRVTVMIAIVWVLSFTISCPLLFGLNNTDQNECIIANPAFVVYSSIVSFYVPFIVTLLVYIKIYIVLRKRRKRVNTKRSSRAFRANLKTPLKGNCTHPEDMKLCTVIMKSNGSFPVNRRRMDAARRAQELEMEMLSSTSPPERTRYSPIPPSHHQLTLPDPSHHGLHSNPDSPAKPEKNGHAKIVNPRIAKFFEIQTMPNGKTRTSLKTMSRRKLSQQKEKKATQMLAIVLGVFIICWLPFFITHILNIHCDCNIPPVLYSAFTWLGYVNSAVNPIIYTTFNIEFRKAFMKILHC
In short: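 Limbic tissue (nucleus accumbens, septum, olfactory tubercle) from Sprague-Dawley rats, washed membranes at 0.2-0.3 mg protein. Incubated with 0.3 nM [3H]spiroperidol and a range of drug concentrations, 10 min at 37 °C, in Tris buffer pH 7.1 with NaCl, KCl, CaCl2, ascorbate and pargyline. Filtered through GF/B and counted by scintillation. Nonspecific binding defined with 1 μM (+)-butaclamol.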

[4] = target: T2, 5-hydroxytryptamine receptor 1A (Rattus norvegicus) (UniProt P19327); assay: In vitro inhibition of [3H]-8-hydroxy-2-(di-n-propylamino)tetralin binding to 5-hydroxytryptamine 1A receptor from rat hippocampal tissue at 1 uM; conditions: Hippocampus
T2 sequence (whole entry): T1 sequence (P19327 whole entry)

[5] = Ratio of ED50 stereotyped behavior in mice; type: functional

Sequence of D(2) dopamine receptor (Rattus norvegicus) (P61169 whole entry): as above

Compound | inhibition [1] [%] | AB50 (Rattus norvegicus) [mg/kg] | Ki [2] [nM] | logP [3] | Ki (D(2) dopamine receptor) [nM] | inhibition [4] [%] | Ratio [5]
O=C1C2C3C=CC(C4C=CC43)C2C(=O)N1CCCCN1CCN(c2cccc(Cl)c2)CC1 (stereo unspecified) | 3 | >40 | 41 |  |  |  | 
Cl.O=C1C2C3CCCC(CC3)C2C(=O)N1CCCCN1CCN(c2cccc(C(F)(F)F)c2)CC1 (stereo unspecified) | 97 | >40 | 17 |  |  |  | 
Cl.O=C1C2C3C=CC(CCC3)C2C(=O)N1CCCCN1CCN(c2ncccn2)CC1 (stereo unspecified) | 53 | 40 |  | 1.94 |  |  | 
O=C1C2C3C=CC(C3)C2C(=O)N1CCCCN1CCN(c2nccnc2Cl)CC1 (stereo unspecified) | 48 | 40 | 37 |  |  |  | 
O=C1C2C3C=CC(C4CCC34)C2C(=O)N1CCCCN1CCN(c2ccc(Cl)nn2)CC1 (stereo unspecified) |  | >40 |  |  | 1920 |  | 
O=C1C2C3C=CC(C3)C2C(=O)N1CCCCN1CCN(c2ncccn2)CC1 (stereo unspecified) |  | 5 | 42 | 1.36 | 248 |  | 
O=C1C2C3C=CC(CCCC3)C2C(=O)N1CCCCN1CCN(c2cncc(Cl)n2)CC1 (stereo unspecified) |  | 25 |  |  |  |  | 
O=C1C2C3C=CC(C4CC34)C2C(=O)N1CCCCN1CCN(c2cncc(Cl)n2)CC1 (stereo unspecified) |  | 40 |  |  |  |  | 
O=C1C2C3CS(=O)(=O)CC3C2C(=O)N1CCCCN1CCN(c2nccnc2Cl)CC1 (stereo unspecified) | 0 | 40 |  |  |  | 28 | 
Cl.O=C1N(CCCCN2CCN(c3cnccn3)CC2)C(=O)C23C4C=CC(C4)C12C1C=CC3C1 (stereo unspecified) | 14 | 40 | 129 |  |  |  | 
O=C1C2C3C=CC(C3)C2C(=O)N1CCCCN1CCN(c2ccc(Cl)nn2)CC1 (stereo unspecified) | 19 | 40 |  |  |  |  | 
O=C1C2C3C=CC(C4CCC34)C2C(=O)N1CCCCN1CCN(c2cccc(Cl)c2)CC1 (stereo unspecified) | 87 | 40 | 19 |  |  |  | 
O=C1C2C3CCC(C4CC43)C2C(=O)N1CCCCN1CCN(c2nccnc2Cl)CC1 (stereo unspecified) | 75 | 61 | 26 |  |  |  | 
Cl.O=C1C2C3C=CC(C4CC34)C2C(=O)N1CCCCN1CCN(c2ccc(C(F)(F)F)cn2)CC1 (stereo unspecified) | 40 | 40 |  |  |  | 55 | 
O=C1C2C3CCC(C4CCC43)C2C(=O)N1CCCCN1CCN(c2cncc(Cl)n2)CC1 (stereo unspecified) |  | >40 | 51 |  |  |  | 
Cl.O=C1C2C3C=CC(C4C=CC43)C2C(=O)N1CCCCN1CCN(c2ncccn2)CC1 (stereo unspecified) | 59 | 13 |  | 1.79 |  |  | 7.6
O=C1C2C3C=CC(C4C=CC43)C2C(=O)N1CCCCN1CCN(c2cncc(Cl)n2)CC1 (stereo unspecified) | 50 | 40 |  |  |  |  | 
Cl.O=C1C2C3CCCC(CC3)C2C(=O)N1CCCCN1CCN(c2ncccn2)CC1 (stereo unspecified) | 74 | 40 | 5 |  |  |  | 
Cl.O=C1C2C3CS(=O)(=O)CC3C2C(=O)N1CCCCN1CCN(c2ncccn2)CC1 (stereo unspecified) | 0 | >40 |  |  |  | 44 | 
O=C1C2C3CCC(C4CC43)C2C(=O)N1CCCCN1CCN(c2cncc(Cl)n2)CC1 (stereo unspecified) | 49 | 40 |  |  |  | 72 | 
O=C1C2C3C=CC(C3)C2C(=O)N1CCCCN1CCN(c2cncc(Cl)n2)CC1 (stereo unspecified) | 1 | 40 |  |  |  | 74 | 
O=C1C2C3C=CC(CCC3)C2C(=O)N1CCCCN1CCN(c2cncc(Cl)n2)CC1 (stereo unspecified) | 43 | 68 |  |  |  |  | 
COc1ccccc1N1CCN(CCCCN2C(=O)C3C4C=CC(C5C=CC54)C3C2=O)CC1.Cl (stereo unspecified) | 100 | 19 | 1.3 |  |  | 100 | 
Cl.O=C1C2C3C=CC(C4CCC34)C2C(=O)N1CCCCN1CCN(c2cccc(C(F)(F)F)c2)CC1 (stereo unspecified) | 99 | 40 | 57 |  |  |  | 
Cl.O=C1C2C3C=CC(C4CC34)C2C(=O)N1CCCCc1ccncc1 (stereo unspecified) | 0 | >40 |  |  |  | 0 | 

Compound | inhibition [1] [%] | AB50 (Rattus norvegicus) [mg/kg] | Ki [2] [nM] | logP [3] | Ki (D(2) dopamine receptor) [nM] | inhibition [4] [%] | Ratio [5]
O=C1[C@@H]2[C@H]3CC[C@H](C3)[C@@H]2C(=O)N1CCCCN1CCN(c2ncccn2)CC1 [TANDOSPIRONE] |  | 28 | 9 |  |  |  | 
O=C1C2CCCCC2C(=O)N1CCCCN1CCN(c2ncccn2)CC1 (stereo unspecified) |  | 6 |  |  | 374 |  | 
Cl.O=C1C2C3C=CC(C4CC34)C2C(=O)N1CCCCN1CCN(c2ncccn2)CC1 (stereo unspecified) |  | 40 | 38 | 1.73 | 488 |  | 
O=C1N(CCCCN2CCN(c3cncc(Cl)n3)CC2)C(=O)C23C4C=CC(C4)C12C1C=CC3C1 (stereo unspecified) |  | >40 |  |  |  | 98 | 
Cl.O=C1N(CCCCN2CCN(c3ncccn3)CC2)C(=O)C23C4CCC(C4)C12C1CCC3C1 (stereo unspecified) | 63 | 40 |  |  |  |  | 
Cl.O=C1C2C3CCC(C4CC43)C2C(=O)N1CCCCN1CCN(c2cccc(C(F)(F)F)c2)CC1 (stereo unspecified) | 92 | >40 | 20 |  |  |  | 
Cl.O=C1C2C3CCC(C4CC43)C2C(=O)N1CCCCN1CCN(c2ncccn2)CC1 (stereo unspecified) |  | 34 |  | 1.83 |  |  | 
Cl.O=C1C2C3C=CC(C4CCC34)C2C(=O)N1CCCCN1CCN(c2ncccn2)CC1 (stereo unspecified) |  | 47 | 1.3 | 2.02 |  |  | 
Cl.O=C1C2C3C=CC(C4C=CC43)C2C(=O)N1CCCCN1CCN(c2cnccn2)CC1 (stereo unspecified) | 13 | 40 |  |  |  | 46 | 
O=C1C2C3CCCC(CC3)C2C(=O)N1CCCCN1CCN(c2cncc(Cl)n2)CC1 (stereo unspecified) | 49 | >40 | 162 |  |  |  | 
Cl.O=C1C2C3C=CC(C4C=CC43)C2C(=O)N1CCCCN1CCN(c2ccc(C(F)(F)F)cn2)CC1 (stereo unspecified) | 31 | >40 |  |  |  | 40 | 
O=C1C2C3CS(=O)(=O)CC3C2C(=O)N1CCCCN1CCN(c2cncc(Cl)n2)CC1 (stereo unspecified) | 0 | 40 |  |  |  | 35 | 
Cl.O=C1C2C3CCC(C4CCC43)C2C(=O)N1CCCCN1CCN(c2ncccn2)CC1 (stereo unspecified) |  | 40 | 1 | 2.09 | 53 |  | 
O=C1C2C3C=CC(C4CCC34)C2C(=O)N1CCCCN1CCN(c2cncc(Cl)n2)CC1 (stereo unspecified) |  | 40 | 190 |  |  |  | 
Cl.O=C1C2C3C=CC(C4CC34)C2C(=O)N1CCCCN1CCN(c2cccc(C(F)(F)F)c2)CC1 (stereo unspecified) | 91 | 44 | 26 |  |  |  | 
Cl.O=C1C2C3C=CC(C4C=CC43)C2C(=O)N1CCCCN1CCN(c2cccc(C(F)(F)F)c2)CC1 (stereo unspecified) | 96 | 40 | 25 |  |  |  | 
O=C1C2C3C=CC(C4CC34)C2C(=O)N1CCCCN1CCN(c2cccc(Cl)c2)CC1 (stereo unspecified) | 100 | 40 | 14 |  |  |  | 
CC(C)=C1C2C=CC1C1C(=O)N(CCCCN3CCN(c4cncc(Cl)n4)CC3)C(=O)C21 (stereo unspecified) |  | 40 |  |  | 968 |  | 
O=C1C2C3C=CC(C4CC34)C2C(=O)N1CCCCC1CCN(c2cncc(Cl)n2)CC1 (stereo unspecified) | 21 | 40 |  |  |  | 8 | 
Cl.O=C1C2C3CCCC(CC3)C2C(=O)N1CCCCN1CCN(c2ccc(C(F)(F)F)cn2)CC1 (stereo unspecified) | 33 | >40 |  |  |  | 71 | 
O=C1N(CCCCN2CCN(c3cncc(Cl)n3)CC2)C(=O)C23C4CCC(C4)C12C1CCC3C1 (stereo unspecified) |  | 40 |  |  |  | 23 | 
Cl.O=C1N(CCCCN2CCN(c3ncccn3)CC2)C(=O)C23C4C=CC(C4)C12C1C=CC3C1 (stereo unspecified) | 53 | 40 |  |  |  |  | 
Cl.Cn1nnnc1N1CCN(CCCCN2C(=O)C3C4C=CC(C5CCC45)C3C2=O)CC1 (stereo unspecified) | 39 | 40 |  |  |  | 47 | 
Cl.O=C1C2C3C=CC(CCC3)C2C(=O)N1CCCCc1ccncc1 (stereo unspecified) | 6 | 40 |  |  |  | 0 | 
O=C1C2C3C=CC(C4CC34)C2C(=O)N1CCCCN1CCN(c2ccc(Cl)nn2)CC1 (stereo unspecified) |  | 40 |  |  | 2330 |  | 
